Experimental data published in ChEMBL document CHEMBL2163220 (J Med Chem, 2012).
Calls of active or inactive are those of the source. No cut-off for these calls is given here.

Assays:
[1] = target: T1, Progesterone receptor (Homo sapiens) (UniProt P06401); test: Antagonist activity at progesterone receptor in human PC3 cells assessed as reduction in R5020-inducedreceptor transactivation at 1 uM by luciferase reporter gene assay; format: functional, cell-based; settings: PC-3
T1 sequence (whole entry): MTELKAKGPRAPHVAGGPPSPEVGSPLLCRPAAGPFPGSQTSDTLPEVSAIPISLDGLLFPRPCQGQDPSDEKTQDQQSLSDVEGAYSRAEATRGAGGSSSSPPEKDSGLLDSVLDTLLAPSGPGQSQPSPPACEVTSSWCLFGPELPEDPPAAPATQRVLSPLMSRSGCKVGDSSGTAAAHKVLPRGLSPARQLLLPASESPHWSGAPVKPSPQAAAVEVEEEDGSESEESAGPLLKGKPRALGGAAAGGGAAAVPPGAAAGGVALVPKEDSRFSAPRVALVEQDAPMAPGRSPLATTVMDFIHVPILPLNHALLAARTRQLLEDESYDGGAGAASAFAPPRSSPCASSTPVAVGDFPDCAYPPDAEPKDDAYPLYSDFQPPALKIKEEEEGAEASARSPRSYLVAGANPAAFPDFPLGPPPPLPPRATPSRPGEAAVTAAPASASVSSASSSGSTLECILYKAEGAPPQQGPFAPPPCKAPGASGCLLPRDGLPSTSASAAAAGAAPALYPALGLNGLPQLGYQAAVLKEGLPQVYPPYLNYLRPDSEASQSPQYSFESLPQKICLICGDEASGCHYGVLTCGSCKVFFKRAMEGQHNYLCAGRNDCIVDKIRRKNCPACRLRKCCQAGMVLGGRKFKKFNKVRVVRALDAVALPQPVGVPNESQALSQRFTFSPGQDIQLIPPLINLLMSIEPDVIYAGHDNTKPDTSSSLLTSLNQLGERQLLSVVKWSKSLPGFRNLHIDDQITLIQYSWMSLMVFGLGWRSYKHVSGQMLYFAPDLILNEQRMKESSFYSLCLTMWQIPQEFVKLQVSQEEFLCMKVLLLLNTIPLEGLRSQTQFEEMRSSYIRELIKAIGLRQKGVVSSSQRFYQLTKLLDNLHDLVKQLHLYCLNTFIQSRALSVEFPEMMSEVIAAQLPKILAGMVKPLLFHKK
In short: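 PC-3 cells lack detectable PR, so they were cotransfected with a PR expression plasmid and the MMTV-luc reporter. Compound tested at 1 μM, alone or against transactivation induced by 10 nM R5020. Read-out was luciferase reporter activity.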

[2] = tested on: LNCaP; test: Cytotoxicity against human LNCAP cells incubated for 72 hrs by MTT assay; format: functional, cell-based
In short: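 MTT assay run across a panel of prostate cancer cell lines.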

Activity [1]: inactive
SMILES: Cc1coc2c1C(=O)C(=O)c1c-2ccc2c1CCCC2(C)C [TANSHINONE IIA]
IC50 [2]: 500 nM
